MEKK2 WT-MEK5: raises or lowers MEK5 binding to wildtype human MEKK2 PB1 domain; bead flow cytometry, Alexa488-MEK5 binding to MEKK2 WT; actives lie on both sides; 290,000 tested, 1.1% active; binding response (% of control), % at 10 µM; in the data active = binding response below about 67% or above about 130%
MEKK2mut PB1 HTS: signal of MEK5 binding to mutant human MEKK2 PB1 domain | percent response, % at 10 µM | 290,000 tested, 0.35% active | bead flow cytometry, Alexa488-MEK5 binding to MEKK2 mutant | AID 1530; in the data active = percent response above about 24%, passing the limit was not always enough
MEKK3 PB1 HTS: raises or lowers MEK5 binding to the human MEKK3 PB1 domain. AID 1529. bead-based flow cytometry, Alexa488-MEK5 binding to MEKK3; actives lie on both sides; 0 = blocked by unlabeled MEK5, 100 = vehicle. binding response (% of control), % at 10 µM. 290,000 tested, 1.4% active. Q99759;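 active = binding response more than 3 SD above or below the average of its plate-row segment, actives on both sides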;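 note: Alexa488 bead fluorescence after subtracting the streptavidin-only scavenger bead signal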
UBC13 inh: inhibitors of human UBC13 polyubiquitin chain formation; P61088; inhibition, % at 20 µM; TR-FRET; 330,000 tested, 0.47% active; in the data active = inhibition above about 45%, passing the limit was not always enough
Target sequence (P61088 whole entry, looked up): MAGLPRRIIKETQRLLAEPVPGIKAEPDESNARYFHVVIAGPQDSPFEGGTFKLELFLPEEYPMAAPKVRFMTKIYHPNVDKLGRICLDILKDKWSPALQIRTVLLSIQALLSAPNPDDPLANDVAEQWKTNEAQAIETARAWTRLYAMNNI
Apaf-1 inh: inhibitors of human Apaf-1 apoptosome. O14727. reconstituted apoptosome caspase-3 activity, DEVD-Rh110 fluorescence. 330,000 tested, 0.71% active. AID 489030. inhibition, % at 20 µM; active = inhibition of at least 40% at 20 µM;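 note: plate controls were DMSO wells for no effect and DEVD-CHO caspase inhibitor wells for full effect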
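Material: cell-free apoptosome with Apaf-1, procaspase-3 and caspase-9; Buffer or medium: Hepes pH 7.5 with detergent and BSA; Reagent: cytochrome c trigger plus (Z-DEVD)2-Rh110 caspase-3 substrate; Times: compound with Apaf-1, dATP, procaspase-3 30 min, then 50 min reaction, room temperature; Technique: Rh110 fluorescence intensity.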
MEKK2wt confirm: raises or lowers MEK5 binding to wildtype human MEKK2, retest | bead flow cytometry, Alexa488-MEK5 binding to MEKK2 WT; actives lie on both sides | 5,900 tested, 2.4% active | binding response (% of control), % at 10 µM | shares compounds with MEKK3 PB1 HTS; in the data active = binding response below about 16% or above about 210%; inactive = in between
MEKK2mut-MEK5: signal of MEK5 binding to mutant human MEKK2, retest; bead flow cytometry, Alexa488-MEK5 binding to MEKK2 mutant; AID 1893; percent response, % at 10 µM; shares compounds with MEKK3 PB1 HTS; 5,900 tested, 2% active; in the data active = percent response mostly above about 71%, no sharp cut-off; inactive = mostly below about 38%;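 note: higher means compound restores mutant binding toward wildtype level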
MEKK3 confirm: MEKK3-MEK5 PB1 inhibition, single concentration confirmation; bead flow cytometry, Alexa488-MEK5 binding to MEKK3; active compounds read low; AID 1894; 5,900 tested, 1.8% active; shares compounds with MEKK3 PB1 HTS; binding response (% of control), % at 10 µM;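 active = binding response below 72% of control, or above a set upper limit, though filed actives all read lower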;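 note: 100% = DMSO only wells and 0% = binding blocked by excess unlabeled MEK5; lower values mean stronger disruption of MEK5 binding to MEKK3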
* = called active by the depositor; . = no result given; [ ] = dose if it differs, or a comment. This is a sample that favours compounds with a hit; in the whole collection about 2.9% have one here.

SMILES	MEKK2 WT-MEK5	MEKK2mut PB1 HTS	MEKK3 PB1 HTS	UBC13 inh	Apaf-1 inh	MEKK2wt confirm	MEKK2mut-MEK5	MEKK3 confirm
Cc1ccc2nc(CSc3nnc(-c4ccco4)o3)cc(=O)n2c1	91	-3	71*[inhibitor]	1	10	105	-1	107
Cc1c(NC(=O)CN2C(=O)NC(C)(c3ccccc3)C2=O)c(=O)n(-c2ccccc2)n1C (stereo not given)	103	0	140*	-1	-9	105	0	99
C#CCOCCOCCOCCNc1nc(N2CCN(C(=O)C([C@@H](C)CC)n3cc(C(N)CC(C)C)nn3)CC2)nc(N2CCN(C(=O)[C@H](CCCCN)n3cc(C(N)COC(=O)C(F)(F)F)nn3)CC2)n1 (stereo not given in full)	125	9	105	34	28	.	.	.
CC1(C(=O)N/N=C/c2ccc([N+](=O)[O-])o2)CC1(Br)Br (stereo not given)	103	1	132*	-11	4	101	-4	104
O=C(Nc1ccc(C(F)(F)F)cc1)C1CCN(c2cnccn2)CC1	98	3	103	9	7	.	.	.
CCOC(=O)C1=C(N)OC2=C(C(=O)CC(C)(C)C2)C1c1ccc(CC)s1 (stereo not given)	41*[inhibitor]	-15	40*[inhibitor]	1	7	95	-4	102
N/C(Cc1ccc([N+](=O)[O-])cc1)=N\OC(=O)Cc1ccccc1	98	-1	53*[inhibitor]	4	-6	101	1	97
CCOC(=O)c1cc(CC)sc1/N=C/C1=C(O)CC(C)(C)CC1=O	109	1	136*	-4	13	103	-3	100
COc1ccc(CN2CCC(C(N)=O)CC2)cc1OCc1ccccc1	107	0	103	-1	0	.	.	.
CCN(CC)S(=O)(=O)c1ccc(NC(=O)Nc2cccc(C(F)(F)F)c2)cc1	144*	26	108	-4	-10	168	30	102
COc1cc(O)c(C(CC(=O)N2CCCCC2)c2ccc3c(c2)OCO3)c(OC)c1 (stereo not given)	140*	4	122	6	8	102	-1	103
NCCNc1cc(N2CCCC2)ccc1[N+](=O)[O-]	105	-1	101	-87	-5	.	.	.
Cc1cccc(NS(=O)(=O)c2ccc(C(=O)NCC(c3ccco3)N(C)C)cc2)c1C (stereo not given)	103	4	99	-4	5	.	.	.
COc1ccccc1NC(=O)CS(=O)(=O)c1cn(CC(=O)N2CCCC2)c2ccccc12	102	1	100	-4	11	.	.	.
COC(=O)c1sc(NC(=O)COc2ccc(OC)cc2)nc1C	102	13	105	2	-5	.	.	.
CCn1c(-c2cc(-c3ccccc3OC)nc3ccccc23)n[nH]c1=S	110	1	134*	-3	11	102	9	106
CNC(=O)/C=C/c1cccc(C(F)(F)F)c1	90	-1	73*[inhibitor]	-12	6	99	0	101
O=C(Nc1ccccc1)Nc1cccc2ccccc12	73	-11	71	20	-20	.	.	.
Cc1nnc(Nc2ccccc2)n(N)c1=O	-1.0*[inhibitor]	-21	0.0*[inhibitor]	7	-2	104	7	104
CN1CCN(CC(=O)Nc2nc(-c3c[nH]c4ccccc34)cs2)CC1	145*	29	102	26	4	161	45	93
COC(=O)[C@@](C)(O)C1(C(=O)SC(C)(C)C)CC1	107	5	106	1	4	.	.	.
CCN(C(=O)CSc1ncccn1)c1cccc2ccccc12	.	.	.	3	6	.	.	.
O=C(N/N=C\c1cn[nH]c1-c1ccc(Cl)cc1)c1cccs1	60*[inhibitor]	-30	71*[inhibitor]	5	-24	108	13	108
CCOc1ccc(NC(=O)CC2C(=O)N(c3ccccc3)C(=S)N2Cc2ccccn2)cc1 (stereo not given)	1.0*[inhibitor]	-18	1.0*[inhibitor]	6	-44	107	3	101
O=C(NC(Cc1c[nH]c2ccccc12)C(=O)Nc1ccc(F)cc1)c1cccs1 (stereo not given)	106	3	128*	10	12	97	-1	98
SMILES	MEKK2 WT-MEK5	MEKK2mut PB1 HTS	MEKK3 PB1 HTS	UBC13 inh	Apaf-1 inh	MEKK2wt confirm	MEKK2mut-MEK5	MEKK3 confirm
CC1CCC2(CC1)NC(=O)N(Cc1cccc(C(F)(F)F)c1)C2=O (stereo not given)	100	0	115	4	11	.	.	.
Cc1ccc(NC(=O)COc2ccccc2CNC(C)(C)CC(C)(C)C)cc1	141*	16	105	26	-20	137	17	105
COc1ccc(C(CNC(=O)c2oc3ccc(OC)cc3c2C)N2CCCC2)cc1 (stereo not given)	.	.	.	43	16	.	.	.
CSc1ccc2c(c1)N(CCC1CCCCN1C)c1ccccc1S2 (stereo not given)	176*	16	76	72*	55*	191	64	116
CCOC(=O)Cn1nc(C(F)F)c(Br)c1C	86	-12	93	9	-2	.	.	.
C/C=C(\C)C(=O)NCCN1C2=NC[C@H](Cc3ccccc3)N2C[C@H]1Cc1ccc(O)cc1	153*	36	108	18	-4	122	10	99
C/C=C(\C)C(=O)NCCN1C2=NC[C@H](Cc3ccccc3)N2C[C@@H]1Cc1ccc(OC)cc1	153*	16	109	22	39	102	-2	103
CCCOc1ccccc1C(=O)N(Cc1cccc(Br)c1)C1CCS(=O)(=O)C1 (stereo not given)	93	-1	93	7	7	.	.	.
COc1cc(/C=C/C(=O)O)cc(S(=O)(=O)NC2CC2)c1OC	103	1	98	6	-1	.	.	.
Brc1ccccc1OCCNCc1ccccc1	95	-11	88	6	2	.	.	.
CS(=O)(=O)N1CCN(c2ccc([N+](=O)[O-])cc2F)CC1	79	-16	75*[inhibitor]	-1	-8	101	13	104
NS(=O)(=O)c1ccc(CCNS(=O)(=O)Cc2ccc(Cl)cc2)cc1	106	1	105	-4	9	.	.	.
Cc1cc(N/N=C/c2cccc(F)c2)nc(NCc2ccccc2)n1	140*	25	96	9	8	138	26	106
